Test results from ChEMBL document CHEMBL4177600, “Identification of novel PI3K inhibitors through a scaffold hopping strategy” (Bioorg Med Chem Lett, 2017).
Values after ≈ are worked out from the molar mass of the structure shown.

Legend:
[1] = biological target: Serine/threonine-protein kinase mTOR (Homo sapiens, UniProt P42345); experiment: Inhibition of recombinant human GST-tagged mTOR catalytic domain (1360 to 2549 residues) expressed in baculovirus expression system by AlexaFluor647-labeled kinase tracer 314 based LanthaScreen assay
[2] = biological target: Dual specificity tyrosine-phosphorylation-regulated kinase 1A (Homo sapiens) (UniProt Q13627); experiment: Inhibition of DYRK1A (unknown origin) at 1 uM relative to control
In short: (§1)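 Kinase panel of 24 enzymes, each tested at 1 µM; percent inhibition reported as the average of two independent data points.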

[3] = biological target: Fibroblast growth factor receptor 1 (Homo sapiens) (UniProt P11362); experiment: Inhibition of recombinant human N-terminal GST/His6-tagged FGFR1 (G400 to R820 residues) expressed in Sf9 insect cells at 1 uM using poly(Glu,Tyr)4:1 as substrate by filter binding method relative to control; in short: as §1
[4] = biological target: T1, Inhibitor of nuclear factor kappa-B kinase subunit beta (Homo sapiens) (UniProt O14920); experiment: Inhibition of recombinant human N-terminal GST/His6-tagged IKKbeta (M1 to S756 residues) expressed in baculovirus infected Sf9 cells at 1 uM using IKBa derived peptide as substrate by filter binding method relative to control; in short: as §1
T1 sequence (whole entry): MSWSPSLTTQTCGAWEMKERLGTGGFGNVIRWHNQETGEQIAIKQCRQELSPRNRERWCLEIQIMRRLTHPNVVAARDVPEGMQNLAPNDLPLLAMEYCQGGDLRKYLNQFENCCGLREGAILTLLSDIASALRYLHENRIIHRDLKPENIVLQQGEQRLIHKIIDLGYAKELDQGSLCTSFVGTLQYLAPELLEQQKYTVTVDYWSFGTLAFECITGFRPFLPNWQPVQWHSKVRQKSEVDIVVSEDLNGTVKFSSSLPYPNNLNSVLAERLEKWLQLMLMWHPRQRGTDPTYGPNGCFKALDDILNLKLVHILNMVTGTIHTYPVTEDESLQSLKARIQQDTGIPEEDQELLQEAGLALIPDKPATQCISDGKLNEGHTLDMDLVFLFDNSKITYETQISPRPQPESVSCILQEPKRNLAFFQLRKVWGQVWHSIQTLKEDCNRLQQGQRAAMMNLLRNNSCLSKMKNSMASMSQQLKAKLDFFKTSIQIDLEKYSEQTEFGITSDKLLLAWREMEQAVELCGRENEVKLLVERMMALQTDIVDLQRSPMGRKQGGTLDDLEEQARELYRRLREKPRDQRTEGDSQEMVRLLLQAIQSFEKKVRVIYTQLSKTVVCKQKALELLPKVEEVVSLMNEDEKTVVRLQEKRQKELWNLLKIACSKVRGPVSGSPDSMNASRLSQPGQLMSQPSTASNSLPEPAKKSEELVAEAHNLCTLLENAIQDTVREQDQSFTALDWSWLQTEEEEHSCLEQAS

[5] = biological target: Ribosomal protein S6 kinase alpha-1 (Homo sapiens) (UniProt Q15418); experiment: Inhibition of RPS6KA1 (unknown origin) at 1 uM relative to control; in short: as §1
[6] = biological target: T2, Serine/threonine-protein kinase Sgk1 (Homo sapiens) (UniProt O00141); experiment: Inhibition of recombinant human N-terminal GST-tagged SGK1 (M1 to L431 residues) expressed in baculovirus infected Sf9 cells at 1 uM using GSK3-derived peptide as substrate by filter binding method relative to control; in short: as §1
T2 sequence (whole entry): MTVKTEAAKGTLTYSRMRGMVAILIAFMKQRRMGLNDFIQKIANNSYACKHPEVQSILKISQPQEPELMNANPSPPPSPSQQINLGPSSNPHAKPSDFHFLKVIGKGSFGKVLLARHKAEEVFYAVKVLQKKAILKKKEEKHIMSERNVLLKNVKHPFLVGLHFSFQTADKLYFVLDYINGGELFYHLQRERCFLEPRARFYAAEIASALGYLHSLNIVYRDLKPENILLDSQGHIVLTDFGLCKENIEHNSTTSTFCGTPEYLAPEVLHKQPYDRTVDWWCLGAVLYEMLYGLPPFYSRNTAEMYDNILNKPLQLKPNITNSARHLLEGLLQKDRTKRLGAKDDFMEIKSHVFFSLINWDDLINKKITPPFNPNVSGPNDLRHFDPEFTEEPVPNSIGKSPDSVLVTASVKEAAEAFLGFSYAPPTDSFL

[7] = biological target: Proto-oncogene tyrosine-protein kinase Src (Homo sapiens) (UniProt P12931); experiment: Inhibition of human SRC at 1 uM using poly(Glu,Tyr)4:1 as substrate by filter binding method relative to control; in short: as §1
CYP3A4 = CYP3A4 (Homo sapiens, UniProt P08684); experiment: Inhibition of CYP3A4 (unknown origin) at 10 uM relative to control; assay type: ADME
In short: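 CYP1A2, 2C9, 2C19, 2D6 and 3A4 inhibition measured at 10 µM test compound in duplicate; percent inhibition reported.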

[8] = Half-life in BALB-C mouse at 3 mg/kg, iv by LC-MS/MS analysis; assay type: ADME, organism-based; conditions: in vivo
In short: (§2)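 BALB-C mice dosed IV (10% NMP/50% PEG300/40% saline) or PO (10% NMP/90% PEG300). Plasma sampled at 6 (IV) or 8 (PO) time points; compound measured by LC/MS/MS. Parameters from bicompartmental model fit; each value is the mean of 3 independent samples.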

[9] = AUC (infinity) in BALB-C mouse at 3 mg/kg, iv by LC-MS/MS analysis; assay type: ADME, organism-based; set-up: dose 3 mg/kg, time infinity, route intravenous; conditions: in vivo; in short: as §2
[10] = AUC (infinity) in BALB-C mouse at 9 mg/kg, po by LC-MS/MS analysis; assay type: ADME, organism-based; set-up: dose 9 mg/kg, time infinity, route oral; conditions: in vivo; in short: as §2
[11] = Half-life in BALB-C mouse at 5 mg/kg, iv by LC-MS/MS analysis; assay type: ADME, organism-based; conditions: in vivo; in short: as §2
[12] = Clearance in BALB-C mouse at 5 mg/kg, iv by LC-MS/MS analysis; assay type: ADME, organism-based; conditions: in vivo
In short: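 Mice (BALB-C) given IV dose in 10% NMP/50% PEG300/40% saline; plasma sampled at 6 times, levels by LC/MS/MS.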

[13] = Volume of distribution in BALB-C mouse at 5 mg/kg, iv by LC-MS/MS analysis; assay type: ADME, organism-based; conditions: in vivo
In short: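 BALB-C mice dosed IV in 10% NMP/50% PEG300/40% saline or PO in 10% NMP/90% PEG300. Plasma sampled at 6 (IV) or 8 (PO) time points and quantified by LC/MS/MS. Parameters come from a bicompartmental model fit; values are means of 3 independent samples. Plasma levels were compared with AKT-P EC50 from U2OS cells converted to ng/ml.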

[14] = AUC (infinity) in BALB-C mouse at 5 mg/kg, iv by LC-MS/MS analysis; assay type: ADME, organism-based; set-up: dose 5 mg/kg, time infinity, route intravenous; conditions: in vivo; in short: as §2
[15] = Cmax in BALB-C mouse at 10 mg/kg, po by LC-MS/MS analysis; assay type: ADME, organism-based; set-up: dose 10 mg/kg, route oral; conditions: in vivo; in short: as §2
Mus musculus = experiment: Clearance in BALB-C mouse at 5 mg/kg, iv by LC-MS/MS analysis relative to hepatic blood flow; assay type: ADME, organism-based; conditions: in vivo
U2OS = experiment: Inhibition of AKT phosphorylation in human U2OS cells

Chain of Fibroblast growth factor receptor 1 (Homo sapiens) (P11362 22-822 limits assumed): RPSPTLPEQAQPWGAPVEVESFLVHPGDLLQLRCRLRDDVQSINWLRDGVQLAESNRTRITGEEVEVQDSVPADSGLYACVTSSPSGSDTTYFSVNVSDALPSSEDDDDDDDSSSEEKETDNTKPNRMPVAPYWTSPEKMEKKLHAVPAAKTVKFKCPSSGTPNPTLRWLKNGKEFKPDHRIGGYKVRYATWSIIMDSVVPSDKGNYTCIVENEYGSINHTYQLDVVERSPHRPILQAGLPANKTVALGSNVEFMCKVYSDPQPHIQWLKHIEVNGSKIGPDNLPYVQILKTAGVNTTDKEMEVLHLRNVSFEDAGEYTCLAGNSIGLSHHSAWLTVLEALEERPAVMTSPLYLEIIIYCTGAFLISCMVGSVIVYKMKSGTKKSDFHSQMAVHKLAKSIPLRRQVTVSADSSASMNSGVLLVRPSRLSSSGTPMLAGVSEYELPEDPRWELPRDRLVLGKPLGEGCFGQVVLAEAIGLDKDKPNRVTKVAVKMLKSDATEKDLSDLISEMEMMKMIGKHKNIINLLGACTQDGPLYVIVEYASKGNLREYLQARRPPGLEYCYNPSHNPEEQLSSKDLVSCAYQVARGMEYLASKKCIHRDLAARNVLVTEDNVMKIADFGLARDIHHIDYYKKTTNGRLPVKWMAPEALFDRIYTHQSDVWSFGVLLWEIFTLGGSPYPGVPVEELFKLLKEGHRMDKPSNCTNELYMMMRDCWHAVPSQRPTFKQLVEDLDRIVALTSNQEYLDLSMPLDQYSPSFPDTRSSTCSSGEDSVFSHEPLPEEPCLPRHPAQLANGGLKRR
Chain of CYP3A4 (P08684 whole entry): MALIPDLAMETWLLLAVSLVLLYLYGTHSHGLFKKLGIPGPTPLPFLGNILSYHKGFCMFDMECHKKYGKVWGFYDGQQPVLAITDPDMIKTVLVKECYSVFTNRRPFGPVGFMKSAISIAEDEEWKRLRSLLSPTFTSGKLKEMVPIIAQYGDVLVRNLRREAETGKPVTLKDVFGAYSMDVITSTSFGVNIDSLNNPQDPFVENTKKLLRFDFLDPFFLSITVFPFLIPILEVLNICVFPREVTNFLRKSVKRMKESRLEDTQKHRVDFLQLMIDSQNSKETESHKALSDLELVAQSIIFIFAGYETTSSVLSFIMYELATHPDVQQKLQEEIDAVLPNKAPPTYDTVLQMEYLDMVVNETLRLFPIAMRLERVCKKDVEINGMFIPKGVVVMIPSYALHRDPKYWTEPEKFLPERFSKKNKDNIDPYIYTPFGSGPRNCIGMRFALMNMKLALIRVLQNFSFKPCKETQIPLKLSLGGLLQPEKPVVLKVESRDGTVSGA
Chain of Proto-oncogene tyrosine-protein kinase Src (Homo sapiens) (P12931 2-536 limits assumed): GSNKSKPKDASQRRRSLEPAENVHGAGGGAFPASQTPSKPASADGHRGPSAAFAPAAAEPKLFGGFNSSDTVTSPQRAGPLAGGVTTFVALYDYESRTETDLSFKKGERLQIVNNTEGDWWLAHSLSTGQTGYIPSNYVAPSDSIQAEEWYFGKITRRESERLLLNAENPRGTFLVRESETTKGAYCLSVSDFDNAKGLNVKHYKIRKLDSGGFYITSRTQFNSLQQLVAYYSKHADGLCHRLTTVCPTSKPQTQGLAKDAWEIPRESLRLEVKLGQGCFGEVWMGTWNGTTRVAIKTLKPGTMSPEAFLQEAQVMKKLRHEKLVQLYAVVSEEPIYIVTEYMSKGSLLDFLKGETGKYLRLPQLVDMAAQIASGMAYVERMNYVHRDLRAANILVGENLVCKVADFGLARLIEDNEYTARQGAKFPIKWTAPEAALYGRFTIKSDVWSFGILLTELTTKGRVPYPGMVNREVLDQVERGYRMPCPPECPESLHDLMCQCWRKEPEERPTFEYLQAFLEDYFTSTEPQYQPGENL
Chain of Ribosomal protein S6 kinase alpha-1 (Homo sapiens) (Q15418 whole entry, the tested form may be a part): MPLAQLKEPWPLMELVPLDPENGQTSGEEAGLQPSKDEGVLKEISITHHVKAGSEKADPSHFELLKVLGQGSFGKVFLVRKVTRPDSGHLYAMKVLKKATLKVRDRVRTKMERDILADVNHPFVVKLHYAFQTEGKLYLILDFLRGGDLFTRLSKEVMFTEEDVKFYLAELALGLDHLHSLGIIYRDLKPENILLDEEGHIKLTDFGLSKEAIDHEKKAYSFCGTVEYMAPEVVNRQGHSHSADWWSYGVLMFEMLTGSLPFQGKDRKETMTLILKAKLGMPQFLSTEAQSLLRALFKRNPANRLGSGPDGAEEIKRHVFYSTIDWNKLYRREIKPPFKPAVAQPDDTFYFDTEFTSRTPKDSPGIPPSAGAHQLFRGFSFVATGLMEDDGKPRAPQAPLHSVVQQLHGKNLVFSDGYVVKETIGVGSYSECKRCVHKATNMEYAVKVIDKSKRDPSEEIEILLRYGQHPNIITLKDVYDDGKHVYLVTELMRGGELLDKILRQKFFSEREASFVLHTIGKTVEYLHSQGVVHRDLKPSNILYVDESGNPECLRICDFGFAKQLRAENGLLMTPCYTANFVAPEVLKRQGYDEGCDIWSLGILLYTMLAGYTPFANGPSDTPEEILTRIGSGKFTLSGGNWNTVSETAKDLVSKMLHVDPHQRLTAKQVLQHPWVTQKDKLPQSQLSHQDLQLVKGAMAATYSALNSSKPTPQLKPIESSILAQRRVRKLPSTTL

For `CS(=O)(=O)N1CCN(Cc2cc3c(N4CCOCC4)nc(-c4cnc(N)nc4)cn3n2)CC1`, the IC50 [1] was 1.7 µM, the inhibition [2] was under 25% and the inhibition [3] was under 25%. For the same compound, the inhibition [4] was under 25%, the inhibition [5] was under 25% and the inhibition [6] was under 25%. The inhibition [7] was under 25%, the inhibition at 10 µM (CYP3A4) was under 25% and the half-life [8] was 30.6 min. It also gave an AUC(0-inf) [9] of 5820 ng·h/mL and an AUC(0-inf) [10] of 5150 ng·h/mL.
`CS(=O)(=O)N1CCN(Cc2nc3c(N4CCOCC4)nc(-c4cnc(N)nc4)cn3n2)CC1` showed an inhibition [2] of under 25%, an inhibition [3] of under 25% and an inhibition [4] of under 25%. The inhibition [5] was under 25%, the inhibition [6] was under 25% and the inhibition [7] was under 25%. It also gave an inhibition at 10 µM (CYP3A4) of under 25%, a half-life [11] of 15.6 min and a clearance [12] of 35.5 mL/min/kg. The Vd [13] was 2 L/kg, the AUC(0-inf) [14] was 2660 ng·h/mL and the Cmax [15] was 674 ng/mL. It also gave a CL (Mus musculus) of under 50% and an EC50 (U2OS) of 0.04138 µg/mL (≈ 0.0872 µM).
In the case of `CS(=O)(=O)N1CCN(Cc2cn3nc(-c4cnc(N)nc4)nc(N4CCOCC4)c3n2)CC1`, the inhibition [2] is reported as under 25%, the inhibition [3] is reported as under 25% and the inhibition [4] is reported as under 25%. It also gave an inhibition [5] of under 25%, an inhibition [6] of under 25% and an inhibition [7] of under 25%. For the same compound, the inhibition at 10 µM (CYP3A4) was under 25%.
`CS(=O)(=O)N1CCN(Cc2nc3c(N4CCOCC4)nc(-c4cnc(N)nc4)c(Cl)n3n2)CC1` gave an IC50 [1] of 8.17 µM, an inhibition [2] of under 25% and an inhibition [3] of under 25%. For the same compound, the inhibition [4] was under 25%, the inhibition [5] was under 25% and the inhibition [6] was under 25%. For the same compound, the inhibition [7] was under 25%, the inhibition at 10 µM (CYP3A4) was under 25% and the half-life [11] was 109 min. It also gave a clearance [12] of 10.8 mL/min/kg, a Vd [13] of 1.61 L/kg and an AUC(0-inf) [14] of 7730 ng·h/mL. For the same compound, the CL (Mus musculus) was under 50%.
